Assay outcomes: PubChem, several laboratories
This is a sample that favours compounds with a hit; in the whole collection about 5.6% have one here.
XBP1 UPR activ = activators of adaptive arm of unfolded protein response (XBP1); AID 463104; 330,000 tested, 0.33% active; activation, % at 20 µM; CHO-XBP1 luciferase reporter, IRE1-XBP1 UPR activation, luminescence; percent of tunicamycin response, DMSO as zero;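 active = versus positive control, 20 µM dose yields 30% or more activation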
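Material: CHO-XBP1 cells stably carrying IRE1-XBP1-driven luciferase reporter / Amount: 1000 cells per well / Compound: 20 µM, 1% DMSO / Times: 6 h treatment, 37 °C / Detection: luciferase luminescence / Measure: % activation of reporter signal versus tunicamycin and DMSO controls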
GRIN3A LBD mod = modulates the human NR3A ligand-binding domain; Tm shift relative to glycine control, % at 25 µM; AID 1259313; 340,000 tested, 2.5% active; NR3A LBD differential scanning fluorimetry, Tm shift; 0% = protein alone, 100% = glycine-bound protein;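 active = melting temperature shift of at least 10% of the positive control shift, at one fixed dose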
UPR CHOP act = activators of apoptotic arm of unfolded protein response (CHOP); activation, % at 10 µM; CHO-CHOP luciferase reporter, UPR activation, luminescence; percent of tunicamycin response over DMSO baseline; 330,000 tested, 0.34% active;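 active = at 10 µM dose, activation of 40% or more, normalized to positive control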
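Evaluation: % reporter activation, DMSO baseline versus tunicamycin full activation; System: CHO-CHOP luciferase reporter cell line; Input: 500 cells/well; Incubation: 6 h compound treatment, 37 °C; Measured by: Steady-Glo luciferase luminescence; Dosing: one dose, 10 µM in 0.5% DMSO; Buffer or medium: F12 medium, 10% FBS; Benchmarks: positive tunicamycin 10 µg/mL, negative DMSO alone.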
aDG glyco act = increases alpha dystroglycan glycosylation | Pro5-aDG cells, alpha-DG glycosylation AlphaScreen (IIH6); 0% Pro5, 100% B10-LARGE cell signal | activation, % at 10 µM | 360,000 tested, 0.22% active;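 active = activation of at least 8% versus controls, or a plate z-score of at least 8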;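 also: Pro5 are CHO cells carrying HIG-tagged alpha-DG that lacks glycosylation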
MPTP inh = inhibitors of mitochondrial permeability transition pore; 360,000 tested, 1.4% active; inhibition, % at 10 µM; isolated mouse mitochondria, Ca2+ swelling absorbance, 30 min;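 active = inhibition of 50% or more, scaled per plate between neutral and stimulator controls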
CHOP inh = CHOP inhibition in unfolded protein response; CHO-K1 CHOP-promoter luciferase, tunicamycin-induced, 15-18 h; inhibition, % at 10 µM; 220,000 tested, 3.8% active; AID 2732;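 active = compounds that reduced the stress-induced luciferase reporter signal by more than about 70% of percent inhibition, limit read from the data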
A number is an active result; - = inactive; . = no result given.

SMILES | XBP1 UPR activ | GRIN3A LBD mod | UPR CHOP act | aDG glyco act | MPTP inh | CHOP inh
O=C(CCc1ccccc1)N/N=C\C1CC=CCC1 (stereo not given) | - | - | - | - | - | .
Nc1ccc2nc(-c3cc(Cl)c(N)c(Cl)c3)[nH]c2c1 | - | 12 | - | - | - | -
O=C(Nc1ccc2c(c1)OCCO2)c1ccc(Cl)c(S(=O)(=O)N2CCOCC2)c1 | - | - | - | - | - | -
COc1cc2c3c(c1)C(C)CC(C)(C)N3C(=O)C2=O (stereo not given) | - | - | - | - | - | -
Cc1noc(C)c1COC(=O)c1csc2c1CCC(C)C2 (stereo not given) | - | - | - | - | - | .
O=C(CN1C(=O)c2ccccc2S1(=O)=O)N1CCN(Cc2ccc3c(c2)OCO3)CC1 | - | - | - | - | - | -
Cc1ccc(C(=O)Nc2ccc(OCc3ccccc3)cc2)cc1[N+](=O)[O-] | - | 28 | - | - | - | -
COCCNC(=S)N1CCC(NC(=O)c2ccco2)CC1 | - | - | - | - | - | -
CCCCn1nc(C(=O)NCC2COc3ccccc3O2)c2ccccc2c1=O (stereo not given) | - | - | - | - | - | .
N#C/C(=C/c1ccc(F)cc1)c1nnc(NC(=O)c2ccccc2)s1 | - | - | - | - | - | 73
COC(=O)C[C@H]1CC[C@@H](NS(=O)(=O)c2ccc(C)cc2)[C@@H](CO)O1 | . | . | . | - | - | .
O/N=C\c1ccc2noc(-c3ccc(Cl)cc3)c2c1 | - | 32 | - | - | - | .
Oc1ccccc1-c1nnc(COc2ccc(Cl)cc2Cl)o1 | - | - | - | - | - | 72.8
CC(C)(C)c1csc(N(CCC#N)CCC#N)n1 | - | 14 | - | - | - | -
O=C(COC(=O)c1cc(S(=O)(=O)N2CCCC2)ccc1O)Nc1ccc(S(=O)(=O)N2CCOCC2)cc1 | - | - | - | - | - | -
COc1ccc(-n2nnc3c(=O)n(CC(=O)N4CCCc5ccccc54)cnc32)cc1 | - | 12 | - | - | - | .
Cn1c(NCc2ccccc2)nc2c1c(=O)n(Cc1ccc(Br)cc1)c(=O)n2C | - | - | - | - | - | 72
COc1ccc(-c2c(C#N)c(N)nc3c2CCC3)cc1 | - | - | - | - | - | -
CCOC(=O)c1c(CC(C)C)csc1NC(=O)COC(=O)c1ccc(O)cc1 | - | 25 | - | - | - | .
CCn1c2c(c3cc(OCC(C)C)ccc31)CCCC2=O | - | - | - | - | - | -
O=C(Nc1ccc(-c2cn3ccsc3n2)cc1)c1ccc(F)c(S(=O)(=O)N2CCOCC2)c1 | - | 25 | - | - | - | -
COc1ccccc1-c1cc(N)n(S(=O)(=O)c2cccc3nsnc23)n1 | - | - | - | - | - | -
O=C(Nc1ccccc1)N1CC=C(c2ccc(F)cc2)CC1 | - | 21 | - | - | - | -
Nc1cc(Cl)nc(N/N=C/c2ccc([N+](=O)[O-])cc2)n1 | - | 21 | - | - | - | -
CCN(CC(=O)Nc1ccc(N2CCOCC2)cc1)C(=O)Cc1ccccc1 | - | - | - | - | - | .
SMILES | XBP1 UPR activ | GRIN3A LBD mod | UPR CHOP act | aDG glyco act | MPTP inh | CHOP inh
CSCCC(=O)N1CCCC(N(C)CCc2ccccc2)C1 (stereo not given) | - | - | - | - | - | .
CNS(=O)(=O)c1ccc2nc(NC(=O)c3ccc(N4C(=O)CCC4=O)cc3)sc2c1 | - | - | - | - | - | -
COc1cccc(OC)c1C1=CC(=O)C[C@H](c2ccc3c(c2)OCO3)C1 | - | - | - | - | - | .
CC(=C/c1ccccc1)/C=N/Nc1nc(N2CCCCC2)nc(N2CCCCC2)n1 | - | - | - | - | - | -
CC(C)(C)OC(=O)N1CCN(C(=O)c2[nH]cnc2C(=O)Nc2nccs2)CC1 | - | - | - | - | - | .
Clc1cccc(CSc2nnc(-c3c[nH]c4ccccc34)o2)c1 | - | 16 | - | - | - | -
C[C@@H]1CN([C@@H](C)CO)C(=O)c2cc(Br)cnc2O[C@H]1CN(C)C(=O)Nc1ccc2c(c1)OCO2 | . | . | . | - | - | .
CCCCN(CCCC)S(=O)(=O)c1ccc(NC(=O)Cc2cccs2)cc1 | - | - | - | - | - | 82
Cc1ccc(NC(=O)Cc2ccc3c(c2)CCCC3)cc1C | - | - | - | - | - | 72
Cc1cc(C)cc(Nc2nc3c(S(=O)(=O)c4ccccc4)nnn3c3ccccc23)c1 | . | - | . | - | - | -
Cc1ccc(NC(=O)CCN2C(=O)OC(C)(C)C2(C)O)cc1 (stereo not given) | - | - | - | - | - | -
O=[N+]([O-])c1cc(S(=O)(=O)Nc2ccccc2)ccc1N1CCN(c2ccccc2)CC1 | - | 20 | - | - | - | -
Cc1ccc(-c2nc(-c3nccc4ccccc34)oc2-c2ccccc2)cc1 | - | 11 | - | - | - | -
CCCCCC1CC(CC/C(C)=N/NC(N)=O)C(=O)O1 (stereo not given) | - | - | - | - | - | -
O=C(COc1ccccc1F)c1ccc(O)cc1O | - | - | - | - | - | -
Cc1nn(Cc2ccccc2Cl)c(Cl)c1/C=C/C(=O)OCC(=O)NC(N)=O | - | - | - | - | - | -
Cc1ccccc1C(=O)N/N=C/c1ccc([N+](=O)[O-])s1 | - | - | - | - | - | -
Cc1ccc(Nc2nc(N/N=C/c3c[nH]c4ccccc34)nc(N3CCOCC3)n2)cc1 | - | 29 | - | - | - | 95
O=C(C1=C(O)/C(=C/c2ccc(O)cc2)CCC1)C(F)(F)F | - | 12.3 | - | - | - | -
COc1cccc2c(=O)cc(C)n(CC(=O)Nc3ccc(C)c(C)c3)c12 | - | - | - | - | - | -
NS(=O)(=O)c1cccc(NC(=O)COC(=O)c2ccccc2C(=O)c2ccccc2)c1 | - | - | - | - | - | .
COc1cccc(CNC(=O)CCCCCn2c(=S)[nH]c3ccc(N4CCOCC4)cc3c2=O)c1 | - | . | - | . | . | -
COc1ccc2c(-c3ccccc3)cc(SCC(=O)NC(N)=O)nc2c1 | - | - | - | - | - | 77.5
Brc1ccc(-c2nn3c(-c4ccco4)nnc3s2)o1 | - | - | - | - | - | -
CCOC(=O)C1(Cc2ccccc2)CCN(Cc2ccc(C)s2)CC1 | - | - | - | - | - | 90
CC(C)COc1ccc(-c2nn(-c3ccccc3)cc2C(=O)Nc2nccs2)cc1 | - | 10 | - | - | - | -
